Data reported in ChEMBL document CHEMBL3826885, “Similarities and differences in affinity and binding modes of tricyclic pyrimido- and pyrazinoxanthines at human and rat adenosine receptors” (Bioorg Med Chem, 2016).
Values after ≈ are worked out from the molar mass of the structure shown.

Assays:
[1] = molecular target: T1, Adenosine receptor A2b (Homo sapiens) (UniProt P29275); assay: Displacement of [3H]PSB-603 from recombinant human adenosine receptor A2b expressed in CHO cell membranes at 1 uM
T1 sequence (whole entry): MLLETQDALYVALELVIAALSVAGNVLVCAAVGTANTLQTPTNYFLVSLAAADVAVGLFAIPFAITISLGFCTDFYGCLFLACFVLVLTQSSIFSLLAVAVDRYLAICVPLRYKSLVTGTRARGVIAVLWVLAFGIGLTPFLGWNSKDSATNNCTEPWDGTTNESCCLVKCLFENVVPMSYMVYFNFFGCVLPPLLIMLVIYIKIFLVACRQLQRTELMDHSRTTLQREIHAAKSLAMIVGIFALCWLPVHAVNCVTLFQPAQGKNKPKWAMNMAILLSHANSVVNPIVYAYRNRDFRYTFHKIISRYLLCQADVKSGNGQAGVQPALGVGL
How it was run: (§1)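 Membranes came from CHO cells expressing recombinant receptors (human A1, A2A, A2B, A3; rat A2B, A3). Radioligands were [3H]CCPA for A1 and [3H]PSB-11 or [3H]NECA for A3. A single high concentration was screened first, in three experiments for A1/A2A and two for A2B/A3. Full inhibition curves spanning at least 3 log units were run for potent compounds.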

[2] = molecular target: T2, Adenosine receptor A1 (Homo sapiens) (UniProt P30542); assay: Displacement of [3H]CCPA from recombinant human adenosine receptor A1 expressed in CHO cell membranes at 1 uM; how it was run: as §1
T2 sequence (whole entry): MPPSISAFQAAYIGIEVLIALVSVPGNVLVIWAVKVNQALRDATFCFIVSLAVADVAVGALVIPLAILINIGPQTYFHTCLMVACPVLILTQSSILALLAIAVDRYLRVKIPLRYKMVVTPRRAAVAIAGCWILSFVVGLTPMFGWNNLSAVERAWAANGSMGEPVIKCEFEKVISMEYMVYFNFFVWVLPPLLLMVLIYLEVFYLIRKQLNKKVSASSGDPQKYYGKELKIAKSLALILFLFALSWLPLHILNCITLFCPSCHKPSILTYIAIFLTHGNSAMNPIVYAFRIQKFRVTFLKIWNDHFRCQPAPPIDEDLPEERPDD

Adenosine receptor A2a [3] = molecular target: T3, Adenosine receptor A2a (Homo sapiens, UniProt P29274); assay: Displacement of [3H]MSX2 from recombinant human adenosine receptor A2a expressed in CHO cell membranes at 1 uM; how it was run: as §1
Adenosine receptor A2a [4] = molecular target: Adenosine receptor A2a (Rattus norvegicus, UniProt P30543); assay: Displacement of [3H]MSX2 from adenosine receptor A2a in rat brain striatal membranes; type: cell membranes, Membrane
How it was run: (§2)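 Native rat receptors: A1 in brain cortical membranes with [3H]CCPA, A2A in brain striatal membranes, from frozen unstripped rat brains. Compounds were first screened at a single high concentration in three independent experiments. Active compounds then had full inhibition curves over at least 3 orders of magnitude of concentration.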

[5] = molecular target: T4, Adenosine receptor A3 (Rattus norvegicus) (UniProt P28647); assay: Displacement of [3H]NECA from recombinant rat adenosine receptor A3 expressed in CHO cell membranes at 1 uM; how it was run: as §1
T4 sequence (whole entry): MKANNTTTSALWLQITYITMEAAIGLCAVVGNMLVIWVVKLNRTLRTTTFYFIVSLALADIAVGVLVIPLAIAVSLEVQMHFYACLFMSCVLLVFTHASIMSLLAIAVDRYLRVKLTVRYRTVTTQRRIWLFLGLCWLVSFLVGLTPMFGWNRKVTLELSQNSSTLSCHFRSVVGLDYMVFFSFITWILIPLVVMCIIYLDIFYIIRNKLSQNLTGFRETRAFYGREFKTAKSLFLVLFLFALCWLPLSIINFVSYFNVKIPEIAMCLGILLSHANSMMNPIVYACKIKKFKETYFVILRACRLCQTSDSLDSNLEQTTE

Adenosine receptor A2b [6] = molecular target: T5, Adenosine receptor A2b (Homo sapiens, UniProt P29275); assay: Displacement of [3H]PSB-603 from recombinant human adenosine receptor A2b expressed in CHO cell membranes
T5 sequence (P29275 whole entry): T1 sequence (whole entry)
How it was run: (§3)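 Membranes came from CHO cells expressing recombinant receptors (human A1, A2A, A2B, A3; rat A2B, A3). Radioligands were [3H]CCPA for A1 and [3H]PSB-11 or [3H]NECA for A3. A single high concentration was screened first, in three experiments for A1/A2A and two for A2B/A3.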

[7] = molecular target: T6, Adenosine receptor A2b (Rattus norvegicus) (UniProt P29276); assay: Displacement of [3H]PSB-603 from recombinant rat adenosine receptor A2b expressed in CHO cell membranes at 1 uM; how it was run: as §1
T6 sequence (whole entry): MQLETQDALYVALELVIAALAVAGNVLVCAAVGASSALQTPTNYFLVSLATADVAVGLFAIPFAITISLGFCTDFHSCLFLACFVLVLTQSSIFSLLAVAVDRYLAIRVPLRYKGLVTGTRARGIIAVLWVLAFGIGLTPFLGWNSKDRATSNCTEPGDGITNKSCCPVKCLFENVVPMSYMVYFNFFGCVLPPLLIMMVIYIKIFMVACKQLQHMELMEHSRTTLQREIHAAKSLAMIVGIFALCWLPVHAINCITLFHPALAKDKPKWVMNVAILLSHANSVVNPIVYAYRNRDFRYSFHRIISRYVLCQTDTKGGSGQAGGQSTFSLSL

Adenosine receptor A2a [8] = molecular target: T3, Adenosine receptor A2a; assay: Displacement of [3H]MSX2 from recombinant human adenosine receptor A2a expressed in CHO cell membranes; how it was run: as §1
[9] = molecular target: Adenosine receptor A2a (Rattus norvegicus) (UniProt P30543); assay: Displacement of [3H]MSX2 from Adenosine receptor A2a in rat brain striatal membranes at 1 uM; type: cell membranes; conditions: Membrane; how it was run: as §2
Adenosine receptor A1 [10] = molecular target: T7, Adenosine receptor A1 (Homo sapiens, UniProt P30542); assay: Displacement of [3H]CCPA from recombinant human adenosine receptor A1 expressed in CHO cell membranes; how it was run: as §1
T7 sequence (P30542 whole entry): T2 sequence (whole entry)

[11] = molecular target: T8, Adenosine receptor A1 (Rattus norvegicus) (UniProt P25099); assay: Displacement of [3H]CCPA from adenosine receptor A1 in rat brain cortical membranes at 1 uM; type: cell membranes; how it was run: as §2
T8 sequence (whole entry): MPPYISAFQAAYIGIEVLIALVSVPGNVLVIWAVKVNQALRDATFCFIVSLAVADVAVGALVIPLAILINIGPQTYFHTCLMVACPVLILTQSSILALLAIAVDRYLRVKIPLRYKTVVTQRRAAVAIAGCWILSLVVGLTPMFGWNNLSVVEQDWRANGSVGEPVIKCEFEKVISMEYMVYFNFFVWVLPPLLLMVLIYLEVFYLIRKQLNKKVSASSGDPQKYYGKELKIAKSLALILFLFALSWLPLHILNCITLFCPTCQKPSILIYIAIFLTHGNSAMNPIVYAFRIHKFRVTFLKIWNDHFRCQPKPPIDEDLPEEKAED

Adenosine receptor A1 [12] = molecular target: T9, Adenosine receptor A1 (Rattus norvegicus, UniProt P25099); assay: Displacement of [3H]CCPA from adenosine receptor A1 in rat brain cortical membranes; type: cell membranes
T9 sequence (P25099 whole entry): T8 sequence (whole entry)
How it was run: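 Native rat receptors: A1 in brain cortical membranes with [3H]CCPA, A2A in brain striatal membranes, from frozen unstripped rat brains. Compounds were first screened at a single high concentration in three independent experiments.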

Adenosine receptor A3 [13] = molecular target: T10, Adenosine receptor A3 (Homo sapiens, UniProt P0DMS8); assay: Displacement of [3H]PSB-11 from recombinant human adenosine receptor A3 expressed in CHO cell membranes
T10 sequence (P0DMS8 whole entry): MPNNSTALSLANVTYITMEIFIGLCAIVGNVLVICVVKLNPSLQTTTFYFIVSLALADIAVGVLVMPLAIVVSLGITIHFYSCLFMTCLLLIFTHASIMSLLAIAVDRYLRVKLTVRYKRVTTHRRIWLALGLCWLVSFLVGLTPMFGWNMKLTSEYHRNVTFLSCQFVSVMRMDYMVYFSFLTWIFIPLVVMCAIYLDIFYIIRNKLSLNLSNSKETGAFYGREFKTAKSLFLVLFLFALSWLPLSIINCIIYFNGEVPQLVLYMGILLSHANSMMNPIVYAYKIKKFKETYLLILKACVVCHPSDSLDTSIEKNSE

[14] = molecular target: T11, Adenosine receptor A3 (Homo sapiens) (UniProt P0DMS8); assay: Displacement of [3H]PSB11 from recombinant human adenosine receptor A3 expressed in CHO cell membranes at 1 uM; how it was run: as §1
T11 sequence (whole entry): T10 sequence (P0DMS8 whole entry)

[15] = Solubility of compound in water at 20 degC by UV-spectroscopic analysis; type: physicochemical
How it was run: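 Suspensions were boiled 5 min, left overnight at 20 °C, and filtered. Filtrates were diluted 10-80-fold in MeOH and read by UV in MeOH/H2O (90% v/v). Concentration came from standard curves of seven concentrations from 10^-3 to 10^-1 mg/mL, using linear regression of two neighbouring points and multiplying by the dilution.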

[16] = molecular target: T8, Adenosine receptor A1 (Rattus norvegicus); assay: Displacement of [3H]CCPA from adenosine receptor A1 in rat brain cortical membranes at 10 uM; type: cell membranes; conditions: 10 uM; how it was run: as §2
Adenosine receptor A3 [17] = molecular target: T12, Adenosine receptor A3 (Rattus norvegicus, UniProt P28647); assay: Displacement of [3H]NECA from recombinant rat adenosine receptor A3 expressed in CHO cell membranes; how it was run: as §3
T12 sequence (P28647 whole entry): T4 sequence (whole entry)

Adenosine receptor A2b [18] = molecular target: T13, Adenosine receptor A2b (Rattus norvegicus, UniProt P29276); assay: Displacement of [3H]PSB-603 from recombinant rat adenosine receptor A2b expressed in CHO cell membranes; how it was run: as §3
T13 sequence (P29276 whole entry): T6 sequence (whole entry)

T3 sequence (P29274 whole entry): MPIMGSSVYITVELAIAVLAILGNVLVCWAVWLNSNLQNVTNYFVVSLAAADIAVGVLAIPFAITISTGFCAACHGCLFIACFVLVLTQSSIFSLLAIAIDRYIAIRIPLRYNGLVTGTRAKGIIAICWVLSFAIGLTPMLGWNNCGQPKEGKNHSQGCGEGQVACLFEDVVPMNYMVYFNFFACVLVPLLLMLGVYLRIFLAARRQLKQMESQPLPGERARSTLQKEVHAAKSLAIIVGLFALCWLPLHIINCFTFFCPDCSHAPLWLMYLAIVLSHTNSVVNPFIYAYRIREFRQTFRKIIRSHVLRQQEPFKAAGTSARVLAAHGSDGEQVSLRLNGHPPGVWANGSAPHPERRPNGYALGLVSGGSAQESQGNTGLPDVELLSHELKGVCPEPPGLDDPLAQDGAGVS
Sequence of Adenosine receptor A2a (Rattus norvegicus) (P30543 whole entry): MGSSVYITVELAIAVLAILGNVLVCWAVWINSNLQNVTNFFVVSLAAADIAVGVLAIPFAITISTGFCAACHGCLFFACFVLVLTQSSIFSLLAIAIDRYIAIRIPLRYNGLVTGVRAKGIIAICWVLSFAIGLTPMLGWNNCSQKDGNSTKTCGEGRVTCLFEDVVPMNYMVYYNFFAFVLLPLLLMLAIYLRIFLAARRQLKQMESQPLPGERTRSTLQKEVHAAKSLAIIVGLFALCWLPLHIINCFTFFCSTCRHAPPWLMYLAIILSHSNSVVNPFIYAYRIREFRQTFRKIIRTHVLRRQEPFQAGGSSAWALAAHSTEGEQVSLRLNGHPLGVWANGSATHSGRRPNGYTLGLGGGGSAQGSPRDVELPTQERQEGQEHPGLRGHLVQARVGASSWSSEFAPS
Sequence of Adenosine receptor A2a (Rattus norvegicus, UniProt P30543) (P30543 whole entry): as above

Row | inhibition [1] | inhibition [2] | inhibition (Adenosine receptor A2a [3]) | Ki (Adenosine receptor A2a [4]) | inhibition [5] | Ki (Adenosine receptor A2b [6]) | inhibition [7] | Ki (Adenosine receptor A2a [8]) | inhibition [9] | Ki (Adenosine receptor A1 [10]) | inhibition [11] | Ki (Adenosine receptor A1 [12]) | Ki (Adenosine receptor A3 [13]) | inhibition [14] | solubility [15] | inhibition [16] | Ki (Adenosine receptor A3 [17]) | Ki (Adenosine receptor A2b [18]) | SMILES
1 | 42% | 20% | 30% | 271 nM | 19% | > 500 nM | 14% | 2180 nM | 80% | 2020 nM | 14% |  |  |  |  |  |  |  | CCn1c(=O)c2c(nc3n2CCCN3CCc2ccc(O)cc2)n(CC)c1=O
2 | 22% |  |  | 1790 nM |  | > 1000 nM |  |  | 51% |  | 30% | 567 nM | > 1000 nM | 20% | 260 µg/mL (≈ 539 µM) |  |  |  | CCCn1c(=O)c2c(nc3n2CCCN3c2ccc(OCCN(CC)CC)cc2)n(CCC)c1=O
3 |  |  |  |  |  |  |  |  |  |  |  |  |  |  | 51 µg/mL (≈ 149 µM) |  |  |  | COc1ccc(N2CCCn3c2nc2c3c(=O)n(C)c(=O)n2C)cc1
4 | 4% |  |  | 11500 nM |  | > 1000 nM |  |  |  |  |  | > 10000 nM | > 1000 nM | 3% |  | 22% |  |  | Cn1c(=O)c2c(nc3n2CCN(CCc2ccc(OCCN4CCOCC4)cc2)C3)n(C)c1=O
5 | 10% | 22% | 10% | > 1000 nM | 10% | > 1000 nM | 4% | 2380 nM | 28% | 1990 nM | 53% | 175 nM | > 1000 nM | 20% |  |  | > 1000 nM | > 1000 nM | CCCn1c(=O)c2c(nc3n2CCCN3c2ccc(OCCN3CCCC3)cc2)n(CCC)c1=O
6 | 40% | 43% | 52% | 1050 nM | 15% | > 1000 nM | 9% | 1030 nM | 47% | 539 nM | 72% | 56 nM | > 1000 nM | 38% | 255 µg/mL (≈ 528 µM) |  | > 1000 nM | > 1000 nM | CCCCn1c(=O)c2c(nc3n2CCCN3c2ccc(OCCN(C)C)cc2)n(CCCC)c1=O
